Converted amounts (≈) assume the structure as drawn. The source made the active and inactive calls. The calls are words filed in the database; no cut-off is given here.
Key:
Staphylococcus aureus = test: Antibacterial activity against Staphylococcus aureus ATCC 25923 after 24 hrs by broth microdilution method; type: functional; conditions: ATCC 25923, 24 h
In short: (§1)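 Broth microdilution in Mueller Hinton broth; compound stocks in DMSO, diluted into test medium. Plates incubated at 35 °C and read visually after 24 h. MIC taken as lowest concentration preventing visible growth. Ampicillin reference.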

Enterococcus faecalis = test: Antibacterial activity against Enterococcus faecalis ATCC 29212 after 24 hrs by broth microdilution method; type: functional; conditions: ATCC 29212, 24 h; in short: as §1
Escherichia coli = test: Antibacterial activity against Escherichia coli ATCC 25922 after 24 hrs by broth microdilution method; type: functional; conditions: ATCC 25922, 24 h; in short: as §1
Pseudomonas aeruginosa = test: Antibacterial activity against Pseudomonas aeruginosa ATCC 27853 after 24 hrs by broth microdilution method; type: functional; conditions: ATCC 27853, 24 h; in short: as §1
Pichia kudriavzevii = test: Antifungal activity against Candida krusei ATCC 6258 after 48 hrs by broth microdilution method; type: functional; conditions: ATCC 6258, 48 h
Candida parapsilosis = test: Antifungal activity against Candida parapsilosis ATCC 22019 after 48 hrs by broth microdilution method; type: functional; conditions: Lodderomyces parapsilosis, ATCC 22019, 48 h
Mus musculus [1] = test: Anticonvulsant activity in CF1 mouse assessed as inhibition of maximal electroshock-induced seizures at 30 mg/kg, ip after 0.5 hrs; type: functional, organism-based; set-up: dose 30 mg/kg
In short: (§2)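 Male albino CF#1 mice (18–25.5 g), compound suspended in 0.5% methylcellulose, given ip 0.5 h or 4 h before test. Eyes treated with 0.5% tetracaine HCl in saline; corneal-type MES at 60 Hz, 50 mA for 0.2 s; protection scored as animals protected/tested.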

Mus musculus [2] = test: Anticonvulsant activity in CF1 mouse assessed as inhibition of maximal electroshock-induced seizures at 100 mg/kg, ip after 0.5 hrs; type: functional, organism-based; set-up: dose 100 mg/kg; in short: as §2
Mus musculus [3] = test: Anticonvulsant activity in CF1 mouse assessed as inhibition of maximal electroshock-induced seizures at 300 mg/kg, ip after 0.5 hrs; type: functional, organism-based; set-up: dose 300 mg/kg; in short: as §2
Mus musculus [4] = test: Anticonvulsant activity in CF1 mouse assessed as inhibition of maximal electroshock-induced seizures at 30 mg/kg, ip after 4 hrs; type: functional, organism-based; set-up: dose 30 mg/kg; in short: as §2
Mus musculus [5] = test: Neurotoxicity in CF1 mouse at 30 mg/kg, ip after 0.5 hrs by rotarod test; type: toxicity, organism-based; set-up: dose 30 mg/kg, route intraperitoneal; conditions: in vivo
In short: (§3)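 Male albino CF#1 mice (18–25.5 g) dosed ip with compound suspended in 0.5% methylcellulose, 0.5 h or 4 h before testing; neurotoxicity assessed by rotarod, scored as number toxic/number tested.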

Mus musculus [6] = test: Neurotoxicity in CF1 mouse at 100 mg/kg, ip after 0.5 hrs by rotarod test; type: toxicity, organism-based; set-up: dose 100 mg/kg, route intraperitoneal; conditions: in vivo; in short: as §3
Mus musculus [7] = test: Neurotoxicity in CF1 mouse assessed as hyperactivity at 300 mg/kg, ip after 0.5 hrs by rotarod test; type: toxicity, organism-based; set-up: dose 300 mg/kg, route intraperitoneal; conditions: in vivo
Mus musculus [8] = test: Neurotoxicity in CF1 mouse at 30 mg/kg, ip after 4 hrs by rotarod test; type: toxicity, organism-based; set-up: dose 30 mg/kg, route intraperitoneal; conditions: in vivo; in short: as §3
Mus musculus [9] = test: Neurotoxicity in CF1 mouse at 100 mg/kg, ip after 4 hrs by rotarod test; type: toxicity, organism-based; set-up: dose 100 mg/kg, route intraperitoneal; conditions: in vivo; in short: as §3
Mus musculus [10] = test: Neurotoxicity in CF1 mouse at 300 mg/kg, ip after 4 hrs by rotarod test; type: toxicity, organism-based; set-up: dose 300 mg/kg, route intraperitoneal; conditions: in vivo; in short: as §3
Mus musculus [11] = test: Neurotoxicity in CF1 mouse assessed as ability to grasp rotarod at 300 mg/kg, ip after 4 hrs by rotarod test; type: toxicity, organism-based; set-up: dose 300 mg/kg, route intraperitoneal; conditions: in vivo
In short: (§4)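 Male albino CF#1 mice (18–25.5 g), free access to food and water except during testing, under NINDS Anticonvulsant Screening Program procedures. Compounds were suspended in 0.5% methylcellulose and given ip. Neurotoxicity was scored by rotarod 0.5 h and 4 h after dosing, at screening doses of 30, 100 or 300 mg/kg. Results are reported as affected/tested animals.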

Mus musculus [12] = test: Neurotoxicity in CF1 mouse assessed as mortality at 300 mg/kg, ip after 4 hrs by rotarod test; type: toxicity, organism-based; set-up: dose 300 mg/kg, route intraperitoneal; conditions: in vivo; in short: as §4
Mus musculus [13] = test: Anticonvulsant activity in CF1 mouse assessed as inhibition of maximal electroshock-induced seizures at 100 mg/kg, ip after 4 hrs; type: functional, organism-based; set-up: dose 100 mg/kg; in short: as §2
Mus musculus [14] = test: Anticonvulsant activity in CF1 mouse assessed as inhibition of maximal electroshock-induced seizures at 300 mg/kg, ip after 4 hrs; type: functional, organism-based; set-up: dose 300 mg/kg; in short: as §2
Mus musculus [15] = test: Neurotoxicity in CF1 mouse at 300 mg/kg, ip after 0.5 hrs by rotarod test; type: toxicity, organism-based; set-up: dose 300 mg/kg, route intraperitoneal; conditions: in vivo; in short: as §3

CC1(C)S[C@@H]2[C@H](NC(=O)[C@H](N)c3ccccc3)C(=O)N2[C@H]1C(=O)O [AMPICILLIN]
MIC (Staphylococcus aureus): 1 µg/mL (≈ 2.86 µM) | MIC (Enterococcus faecalis): 2 µg/mL (≈ 5.72 µM) | MIC (Escherichia coli): 8 µg/mL (≈ 22.9 µM)

CCCCC(=O)OC(Cn1ccnc1)c1ccc2ccccc2c1 (centres undefined)
MIC (Staphylococcus aureus): 8 µg/mL (≈ 24.8 µM) | MIC (Enterococcus faecalis): 32 µg/mL (≈ 99.3 µM) | MIC (Escherichia coli): > 1020 µg/mL | MIC (Pseudomonas aeruginosa): > 1020 µg/mL | MIC (Pichia kudriavzevii): 128 µg/mL (≈ 397 µM) | MIC (Candida parapsilosis): 128 µg/mL (≈ 397 µM) | inhibition (Mus musculus [1]): Active | inhibition (Mus musculus [2]): Active | inhibition (Mus musculus [3]): Active | inhibition (Mus musculus [4]): inactive | Activity (Mus musculus [5]): Non-toxic | Activity (Mus musculus [6]): Non-toxic | Activity (Mus musculus [7]): Toxic | Activity (Mus musculus [8]): Non-toxic | Activity (Mus musculus [9]): Non-toxic | Activity (Mus musculus [10]): Toxic | Activity (Mus musculus [11]): Toxic | Activity (Mus musculus [12]): Toxic

Oc1c(C(O)Cn2ccnc2)ccc2ccccc12 (centres undefined)
MIC (Staphylococcus aureus): 512 µg/mL (≈ 2010 µM) | MIC (Enterococcus faecalis): 256 µg/mL (≈ 1010 µM) | MIC (Escherichia coli): > 1020 µg/mL | MIC (Pseudomonas aeruginosa): > 1020 µg/mL | MIC (Pichia kudriavzevii): 512 µg/mL (≈ 2010 µM) | MIC (Candida parapsilosis): 512 µg/mL (≈ 2010 µM) | inhibition (Mus musculus [1]): inactive | inhibition (Mus musculus [2]): inactive | inhibition (Mus musculus [3]): inactive | inhibition (Mus musculus [4]): inactive | inhibition (Mus musculus [13]): inactive | inhibition (Mus musculus [14]): inactive | Activity (Mus musculus [5]): Non-toxic | Activity (Mus musculus [6]): Non-toxic | Activity (Mus musculus [8]): Non-toxic | Activity (Mus musculus [9]): Non-toxic | Activity (Mus musculus [10]): Non-toxic

O=C(OC(Cn1ccnc1)c1ccc2ccccc2c1)c1ccc(Cl)cc1 (centres undefined)
MIC (Staphylococcus aureus): 32 µg/mL (≈ 84.9 µM) | MIC (Enterococcus faecalis): 128 µg/mL (≈ 340 µM) | MIC (Escherichia coli): 1020 µg/mL (≈ 2720 µM) | MIC (Pseudomonas aeruginosa): 1020 µg/mL (≈ 2720 µM) | MIC (Pichia kudriavzevii): 512 µg/mL (≈ 1360 µM) | MIC (Candida parapsilosis): 512 µg/mL (≈ 1360 µM) | inhibition (Mus musculus [1]): inactive | inhibition (Mus musculus [2]): inactive | inhibition (Mus musculus [3]): Active | inhibition (Mus musculus [4]): inactive | inhibition (Mus musculus [13]): inactive | inhibition (Mus musculus [14]): inactive | Activity (Mus musculus [5]): Non-toxic | Activity (Mus musculus [6]): Non-toxic | Activity (Mus musculus [8]): Non-toxic | Activity (Mus musculus [9]): Non-toxic | Activity (Mus musculus [10]): Non-toxic

C/C(=N\CCCC(=O)O)c1ccc2ccccc2c1O
inhibition (Mus musculus [1]): inactive | inhibition (Mus musculus [2]): inactive | inhibition (Mus musculus [3]): inactive | inhibition (Mus musculus [4]): inactive | inhibition (Mus musculus [13]): inactive | inhibition (Mus musculus [14]): inactive | Activity (Mus musculus [5]): Non-toxic | Activity (Mus musculus [6]): Non-toxic | Activity (Mus musculus [15]): Toxic | Activity (Mus musculus [8]): Non-toxic | Activity (Mus musculus [9]): Non-toxic | Activity (Mus musculus [10]): Non-toxic

CCCC(CCC)C(=O)OC(C)c1ccc2ccccc2c1 (centres undefined)
inhibition (Mus musculus [1]): inactive | inhibition (Mus musculus [2]): inactive | inhibition (Mus musculus [3]): inactive | inhibition (Mus musculus [4]): inactive | inhibition (Mus musculus [13]): inactive | inhibition (Mus musculus [14]): inactive | Activity (Mus musculus [5]): Non-toxic | Activity (Mus musculus [6]): Non-toxic | Activity (Mus musculus [15]): Non-toxic | Activity (Mus musculus [8]): Non-toxic | Activity (Mus musculus [9]): Non-toxic | Activity (Mus musculus [10]): Non-toxic

CC(C)(C)OC(=O)NCCCC(=O)OC(Cn1ccnc1)c1ccc2ccccc2c1 (centres undefined)
MIC (Staphylococcus aureus): 16 µg/mL (≈ 37.8 µM) | MIC (Enterococcus faecalis): 128 µg/mL (≈ 302 µM) | MIC (Escherichia coli): > 1020 µg/mL | MIC (Pseudomonas aeruginosa): > 1020 µg/mL | MIC (Pichia kudriavzevii): > 1020 µg/mL | MIC (Candida parapsilosis): > 1020 µg/mL | inhibition (Mus musculus [1]): inactive | inhibition (Mus musculus [2]): Active | inhibition (Mus musculus [3]): Active | inhibition (Mus musculus [4]): inactive | inhibition (Mus musculus [13]): inactive | inhibition (Mus musculus [14]): Active | Activity (Mus musculus [5]): Non-toxic | Activity (Mus musculus [8]): Non-toxic | Activity (Mus musculus [9]): Non-toxic | Activity (Mus musculus [10]): Non-toxic

O=C(Cn1ccnc1)c1ccc2ccccc2c1O
MIC (Staphylococcus aureus): 64 µg/mL (≈ 254 µM) | MIC (Enterococcus faecalis): 64 µg/mL (≈ 254 µM) | MIC (Escherichia coli): 1020 µg/mL (≈ 4060 µM) | MIC (Pseudomonas aeruginosa): > 1020 µg/mL | MIC (Pichia kudriavzevii): 64 µg/mL (≈ 254 µM) | MIC (Candida parapsilosis): 32 µg/mL (≈ 127 µM) | inhibition (Mus musculus [1]): inactive | inhibition (Mus musculus [2]): inactive | inhibition (Mus musculus [3]): Active | inhibition (Mus musculus [4]): inactive | inhibition (Mus musculus [13]): inactive | inhibition (Mus musculus [14]): Active | Activity (Mus musculus [5]): Non-toxic | Activity (Mus musculus [6]): Non-toxic | Activity (Mus musculus [8]): Non-toxic | Activity (Mus musculus [9]): Non-toxic | Activity (Mus musculus [10]): Non-toxic

CC(OC(=O)CCCNC(=O)OC(C)(C)C)c1ccc2ccccc2c1 (centres undefined)
inhibition (Mus musculus [1]): inactive | inhibition (Mus musculus [2]): inactive | inhibition (Mus musculus [3]): inactive | inhibition (Mus musculus [4]): inactive | inhibition (Mus musculus [13]): inactive | inhibition (Mus musculus [14]): inactive | Activity (Mus musculus [5]): Non-toxic | Activity (Mus musculus [15]): Non-toxic | Activity (Mus musculus [8]): Non-toxic | Activity (Mus musculus [9]): Non-toxic | Activity (Mus musculus [10]): Non-toxic

CC(C)CC(=O)OC(C)c1ccc2ccccc2c1 (centres undefined)
inhibition (Mus musculus [1]): inactive | inhibition (Mus musculus [2]): inactive | inhibition (Mus musculus [3]): inactive | inhibition (Mus musculus [4]): inactive | inhibition (Mus musculus [13]): inactive | inhibition (Mus musculus [14]): inactive | Activity (Mus musculus [5]): Non-toxic | Activity (Mus musculus [6]): Non-toxic | Activity (Mus musculus [15]): Non-toxic | Activity (Mus musculus [8]): Non-toxic | Activity (Mus musculus [9]): Non-toxic | Activity (Mus musculus [10]): Non-toxic

OC(Cn1cncn1)(Cn1cncn1)c1ccc(F)cc1F [FLUCONAZOLE]
MIC (Pichia kudriavzevii): 64 µg/mL (≈ 209 µM) | MIC (Candida parapsilosis): 8 µg/mL (≈ 26.1 µM)

CCCCC(=O)OC(C)c1ccc2ccccc2c1 (centres undefined)
inhibition (Mus musculus [1]): inactive | inhibition (Mus musculus [2]): inactive | inhibition (Mus musculus [3]): inactive | inhibition (Mus musculus [4]): inactive | inhibition (Mus musculus [13]): inactive | inhibition (Mus musculus [14]): inactive | Activity (Mus musculus [5]): Non-toxic | Activity (Mus musculus [6]): Non-toxic | Activity (Mus musculus [15]): Non-toxic | Activity (Mus musculus [8]): Non-toxic | Activity (Mus musculus [9]): Non-toxic | Activity (Mus musculus [10]): Non-toxic

— ChEMBL document CHEMBL1156239, “Synthesis, anticonvulsant and antimicrobial activities of some new 2-acetylnaphthalene derivatives” (Bioorg Med Chem, 2010)
